Active and inactive are the calls of the source. The calls are words filed in the database; no cut-off is given here.
How the values were obtained:
[1] = Cytotoxicity against human HepG2 cells assessed as cell viability at 1 to 300 ug/ml after 24 hrs by MTT assay relative to control; format: cell-based; details: read-out: Activity
Outline: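 HepG2 cells exposed to the melanin were read by MTT absorbance. Viability (% of control) is calculated as treated-well absorbance ×100 / control-well absorbance.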

Mus musculus [2] = assay: Protective effect against adenine-induced chronic renal failure in ig dosed Kunming mouse assessed as decrease in serum creatinine levels administered as qd for 4 successive weeks by picric acid colorimetric method; format: functional, organism-based
Outline: (§1)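 Adenine-fed CRF model in male Kunming mice (20 ± 5 g) housed at 18–20 °C on a 12 h light/dark cycle. Oral dosing at 100 or 200 mg kg–1, with or without Haikunshenxi capsule; ten mice per group. Serum creatinine, BUN, total protein and albumin measured, each group compared with the model group.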

Mus musculus [3] = assay: Protective effect against adenine-induced chronic renal failure in ig dosed Kunming mouse assessed as increase in albumin levels in serum administered as qd for 4 successive weeks with haikunshenxi capsule by bromocresol green colorimetric method; format: functional, organism-based; outline: as §1
Mus musculus [4] = assay: Protective effect against adenine-induced chronic renal failure in ig dosed Kunming mouse assessed as increase in total protein levels in serum administered as qd for 4 successive weeks by coomassie brilliant blue method; format: functional, organism-based; outline: as §1
Mus musculus [5] = assay: Protective effect against adenine-induced chronic renal failure in Kunming mouse assessed as weight growth rate at 200 mg/kg, ig qd administered for 4 successive weeks measured 24 hrs post last dose (reference value: 32.42 +/- 1.43%); format: functional
Outline: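 Male Kunming mice (20 ± 5 g) kept on a 12 h light/dark cycle at 18–20 °C on a standard diet. CRF induced by chronic dietary adenine. Test material given orally at 100 or 200 mg kg–1, alone or with Haikunshenxi capsule, alongside normal, model and capsule-only groups; ten mice per group. Weight growth rate recorded in %, kidney index in mg g–1.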

Mus musculus [6] = assay: Protective effect against adenine-induced chronic renal failure in Kunming mouse assessed as kidney index at 100 mg/kg, ig qd administered for 4 successive weeks measured 24 hrs post last dose (reference value: 1.94 +/- 0.03 mg/g); format: functional
Outline: (§2)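 Male Kunming mice (20 ± 5 g) were housed on a 12 h light/dark cycle at 18–20 °C. Chronic renal failure was induced by long-term dietary adenine. The melanin was given orally at 100 or 200 mg kg–1, alone or with Haikunshenxi capsule as positive drug, with ten mice per group. Weight growth rate (%) and kidney index (mg g–1) were recorded.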

Mus musculus [7] = assay: Protective effect against adenine-induced chronic renal failure in Kunming mouse assessed as kidney index at 200 mg/kg, ig qd administered for 4 successive weeks with haikunshenxi capsule measured 24 hrs post last dose (reference value: 1.94 +/- 0.03 mg/g); format: functional; outline: as §2
Mus musculus [8] = assay: Protective effect against adenine-induced chronic renal failure in Kunming mouse assessed as nephridial SOD levels at 200 mg/kg, ig qd administered for 4 successive weeks by hydroxylamine method (reference value: 30.45 +/- 1.12 U/mg); format: functional
Mus musculus [9] = assay: Protective effect against adenine-induced chronic renal failure in Kunming mouse assessed as nephridial CAT levels at 100 mg/kg, ig qd administered for 4 successive weeks by visible spectrometry method (reference value: 44.13 +/- 1.25 U/mg); format: functional
Mus musculus [10] = assay: Protective effect against adenine-induced chronic renal failure in Kunming mouse assessed as nephridial GSH levels at 200 mg/kg, ig qd administered for 4 successive weeks by colorimetric method (reference value: 3.05 +/- 0.11 mg/g); format: functional
Mus musculus [11] = assay: Protective effect against adenine-induced chronic renal failure in Kunming mouse assessed as nephridial GSH levels at 100 mg/kg, ig qd administered for 4 successive weeks with haikunshenxi capsule by colorimetric method (reference value: 3.05 +/- 0.11 mg/g); format: functional
Mus musculus [12] = assay: Protective effect against adenine-induced chronic renal failure in Kunming mouse assessed as nephridial MDA levels at 100 mg/kg, ig qd administered for 4 successive weeks by thiobarbituric acid method (reference value: 5.05 +/- 0.15 nmol/ml); format: functional
Mus musculus [13] = assay: Protective effect against adenine-induced chronic renal failure in ig dosed Kunming mouse assessed as increase in nephridial SOD levels administered as qd for 4 successive weeks by hydroxylamine method; format: functional, organism-based
Outline: (§3)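 Male Kunming mice (20 ± 5 g) given dietary adenine to induce CRF, then dosed orally at 100 or 200 mg kg–1, with or without Haikunshenxi capsule; n = 10 per group. Kidney homogenate assayed for SOD and CAT (U mg–1 protein), GSH-Px (U L–1), GSH (mg g–1 protein) and MDA (nmol mL–1).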

Mus musculus [14] = assay: Protective effect against adenine-induced chronic renal failure in ig dosed Kunming mouse assessed as increase in nephridial GSH levels administered as qd for 4 successive weeks by colorimetric method; format: functional, organism-based; outline: as §3
Mus musculus [15] = assay: Protective effect against adenine-induced chronic renal failure in ig dosed Kunming mouse assessed as increase in nephridial GSH-PX levels administered as qd for 4 successive weeks with haikunshenxi capsule by colorimetric method; format: functional, organism-based; outline: as §3
Mus musculus [16] = assay: Protective effect against adenine-induced chronic renal failure in Kunming mouse assessed as nephridial IL-6 levels at 100 mg/kg, ig qd administered for 4 successive weeks (reference value: 20.85 +/- 0.11 pg/ml); format: functional
Mus musculus [17] = assay: Protective effect against adenine-induced chronic renal failure in Kunming mouse assessed as nephridial iNOS levels at 100 mg/kg, ig qd administered for 4 successive weeks (reference value: 1.98 +/- 0.12 U/mg); format: functional
Mus musculus [18] = assay: Protective effect against adenine-induced chronic renal failure in ig dosed Kunming mouse assessed as decrease in nephridial TNF-alpha levels administered as qd for 4 successive weeks; format: functional, organism-based
Outline: (§4)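 CRF model made by chronic dietary adenine in male Kunming mice (20 ± 5 g); oral dosing at 100 or 200 mg kg–1, alone or with Haikunshenxi capsule; ten mice per group. Kidney tissue TNF-α, IL-1β and IL-6 measured as pg per mg protein, and iNOS activity as U mg–1 protein.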

Mus musculus [19] = assay: Protective effect against adenine-induced chronic renal failure in ig dosed Kunming mouse assessed as decrease in nephridial IL-6 levels administered as qd for 4 successive weeks; format: functional, organism-based; outline: as §4
Mus musculus [20] = assay: Protective effect against adenine-induced chronic renal failure in ig dosed Kunming mouse assessed as decrease in nephridial TNF-alpha levels administered as qd for 4 successive weeks with haikunshenxi capsule; format: functional, organism-based; outline: as §4
Mus musculus [21] = assay: Protective effect against adenine-induced chronic renal failure in ig dosed Kunming mouse assessed as decrease in nephridial IL-6 levels administered as qd for 4 successive weeks with haikunshenxi capsule; format: functional, organism-based; outline: as §4
Mus musculus [22] = assay: Protective effect against adenine-induced chronic renal failure in Kunming mouse assessed as reduction in number of adenine crystals at 200 mg/kg, ig qd administered for 4 successive weeks with haikunshenxi capsule by haematoxylin and eosin dye-based optical microscopic method; format: functional, organism-based
Outline: (§5)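 Kidneys were taken from male Kunming mice given an adenine diet plus oral melanin (100 or 200 mg kg–1), with or without Haikunshenxi capsule, ten per group. Histological sections were examined at 400× for glomeruli, tubules, adenine crystals, tubular atrophy and interstitial fibrosis.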

Mus musculus [23] = assay: Protective effect against adenine-induced chronic renal failure in Kunming mouse assessed as appearance of complete glomeruli in kidney at 100 mg/kg, ig qd administered for 4 successive weeks by haematoxylin and eosin dye-based optical microscopic method; format: functional, organism-based; outline: as §5

Cc1c(=O)c(=O)c2c3c[nH]c4c(C)c(=O)c(=O)c(c5c[nH]c1c52)c43
viability at 24 h [1]: 100% | Activity (Mus musculus [2]): Dose-dependent effect | Activity (Mus musculus [3]): Dose-dependent effect | Activity (Mus musculus [4]): Dose-dependent effect | Activity (Mus musculus [5]): 52.68% | Activity (Mus musculus [6]): 1.72 mg/g | Activity (Mus musculus [7]): 1.13 mg/g | Activity (Mus musculus [8]): 38.25 U/mg | Activity (Mus musculus [9]): 60.53 U/mg | Activity (Mus musculus [10]): 4.84 mg/g | Activity (Mus musculus [11]): 5.23 mg/g | Activity (Mus musculus [12]): 3.95 nmol/mL | Activity (Mus musculus [13]): Dose-dependent effect | Activity (Mus musculus [14]): Dose-dependent effect | Activity (Mus musculus [15]): Dose-dependent effect | Activity (Mus musculus [16]): 18.27 pg/mL | Activity (Mus musculus [17]): 1.79 U/mg | Activity (Mus musculus [18]): Dose-dependent effect | Activity (Mus musculus [19]): Dose-dependent effect | Activity (Mus musculus [20]): Dose-dependent effect | Activity (Mus musculus [21]): Dose-dependent effect | Activity (Mus musculus [22]): Active | Activity (Mus musculus [23]): Active
